# Variants at the floor of the assay were thinned out.
# B1: tRNA (parent)
# chain: GUUCCGUUGGCGUAAUGGUAACGCGUCUCCCUCCUAAGGAGAAGACUGCGGGUUCGAGUCCCGUACGGAACG
# Variants of: B1
# Assay: yeast fitness relative to wild type (ratio to wild type); higher = fitter; tRNA-Arg(CCU), competitive growth, 37 C, YPD
# Method in brief: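 Amplicons of the tRNA-Arg(CCU) gene were sequenced, 100-nucleotide paired-end, from the start population and from each end population of a pooled yeast competition. The competition, in six parallel replicates, lasted 24 hours in YPD at 37°C. Fitness relative to wild type was calculated from changes in genotype frequencies. Genotypes had to have ≥ 100 starting reads, and estimates < 0.5 were set to 0.5.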
row,Variant,yeast fitness
1,G38A C60U G67C,≤ 0.5
2,G38A C61G G68C,≤ 0.5
3,G38A C61U,0.931
4,G38A C62A A65U C66U,≤ 0.5
5,G38A C62A C66G,0.804
6,G38A C62U,0.961
7,G38A C66A,0.72
8,G38A C66U,0.909
9,G38A G39A,0.637
10,G38A G39A A42G C46G,0.537
11,G38A G39C C60A C66G,≤ 0.5
12,G38A G41C A69U,0.822
13,G38A G44C,0.712
14,G38A G48A A65G,0.559
15,G38A G48A C49G,0.525
16,G38A G48A C49G A69U,≤ 0.5
17,G38A G48A C49G A70U,≤ 0.5
18,G38A G48A G50A,≤ 0.5
19,G38A G50A,0.859
20,G38A G50C,0.746
21,G38A G52C C62U,0.595
22,G38A G52C G56A,0.609
23,G38A G63A,0.897
24,G38A G67C,0.776

row,Variant,yeast fitness
1,G38A G67U,0.803
2,G38A U47C C62U,0.539
3,G38A U47C C66U,0.555
4,G38A U47C G48A,0.542
5,G38A U47C G56A,0.673
6,G38A U47G,0.574
7,G38A U53A,0.587
8,G38A U53A C66U,≤ 0.5
9,G38A U53C,0.799
10,G38A U64A,0.765
11,G38C A40C U53C,0.639
12,G38C A40U,0.639
13,G38C A40U A42G G51A C60U G68A,≤ 0.5
14,G38C A40U G48A C66U,0.556
15,G38C A40U G51A C60U,0.725
16,G38C A40U G51A C60U G68A,≤ 0.5
17,G38C A40U G67A,≤ 0.5
18,G38C A42C,0.595
19,G38C A42C C49A,≤ 0.5
20,G38C A42G,0.655
21,G38C A42G C62U,≤ 0.5
22,G38C A42G U64G,0.781
23,G38C A43C,1.12
24,G38C A43C G51C G56C,≤ 0.5

row,Variant,yeast fitness
1,G38C A43G,0.643
2,G38C A43G C49G G51A,≤ 0.5
3,G38C A43G C49G G51A C60U,≤ 0.5
4,G38C A43U,0.769
5,G38C A45C,0.58
6,G38C A45C U47C,≤ 0.5
7,G38C A45G A70C,0.548
8,G38C A45G U59A,≤ 0.5
9,G38C A45U C66U,≤ 0.5
10,G38C A57C,0.535
11,G38C A65C C66U,≤ 0.5
12,G38C A65G,0.771
13,G38C A69C,0.722
14,G38C A69U,0.788
15,G38C A70U,0.628
16,G38C C46A,0.819
17,G38C C46A U59C,≤ 0.5
18,G38C C46G C55G C61G,≤ 0.5
19,G38C C46U A69U A70G,≤ 0.5
20,G38C C49G G50C C61U,0.555
21,G38C C49G U54G,0.621
22,G38C C49U,0.67
23,G38C C49U C62U A69U,0.819
24,G38C C55G,0.617

row,Variant,yeast fitness
1,G38C C55G A69C,0.579
2,G38C C55G G67A,≤ 0.5
3,G38C C55U,0.545
4,G38C C60A,≤ 0.5
5,G38C C60U G68C,≤ 0.5
6,G38C C61A,0.608
7,G38C C61A G67A,≤ 0.5
8,G38C C62A,0.624
9,G38C C62G,0.63
10,G38C C62U A69U,0.603
11,G38C C62U A70U,0.533
12,G38C C62U U64C A70U,≤ 0.5
13,G38C C66A,0.561
14,G38C C66G G67U,≤ 0.5
15,G38C C66U,0.664
16,G38C G39C C46U C66U A69U,≤ 0.5
17,G38C G39C G56C G68A,≤ 0.5
18,G38C G39C U54G,0.545
19,G38C G39U C60A,≤ 0.5
20,G38C G41A C61U,0.553
21,G38C G41C,0.614
22,G38C G41C A57C,0.576
23,G38C G41C A65G,0.597
24,G38C G41C A70C,0.553

row,Variant,yeast fitness
1,G38C G41C C55U,≤ 0.5
2,G38C G41C C55U G67C,≤ 0.5
3,G38C G41C C61U A70G,≤ 0.5
4,G38C G41C G50U A65G,≤ 0.5
5,G38C G41C U54C A65G,≤ 0.5
6,G38C G44A,0.72
7,G38C G48A G56C,0.7
8,G38C G50A,0.734
9,G38C G50A A70G,0.527
10,G38C G50A U53G G68A,0.597
11,G38C G52C,0.502
12,G38C G56A,0.789
13,G38C G56A G58A,0.609
14,G38C G56A G58A A65C,≤ 0.5
15,G38C G58A,0.756
16,G38C G58C,0.937
17,G38C G58C A69U,0.714
18,G38C G58C U64A,0.621
19,G38C G63A,0.674
20,G38C G67A A69U,0.537
21,G38C G67C,0.748
22,G38C G67U A70U,≤ 0.5
23,G38C G68A A70U,≤ 0.5
24,G38C G68C,0.819

row,Variant,yeast fitness
1,G38C U47C,0.757
2,G38C U47C A65U,≤ 0.5
3,G38C U47G,0.538
4,G38C U54A,0.615
5,G38C U54A A65G,≤ 0.5
6,G38C U54A U59G A65C,0.692
7,G38C U54G C60A,0.589
8,G38C U64A G68A A69C,≤ 0.5
9,G38U G67C,0.772
10,G39A A40U,1.19
11,G39A A42C,0.646
12,G39A A42C C61U,0.542
13,G39A A42G,0.811
14,G39A A43U,0.811
15,G39A A43U A57G,0.562
16,G39A A43U C46U,0.574
17,G39A A43U U53A A57U A65U,≤ 0.5
18,G39A A45C C61A,0.618
19,G39A A45C C61U,0.706
20,G39A A57G,0.79
21,G39A A57U,0.834
22,G39A A57U G67C,0.555
23,G39A A65C,0.837
24,G39A A65G,0.985

row,Variant,yeast fitness
1,G39A A69C,0.818
2,G39A A69G A70G,0.946
3,G39A A69U,1.03
4,G39A A70C,1.04
5,G39A C46A,1.01
6,G39A C49A,0.598
7,G39A C49A G52A G63A A70C,≤ 0.5
8,G39A C49G,0.66
9,G39A C49G A69U,≤ 0.5
10,G39A C49U A57U,0.562
11,G39A C49U C62U,0.664
12,G39A C55A,0.696
13,G39A C55A G56A G67C,≤ 0.5
14,G39A C55G,0.726
15,G39A C55G G56A A69U A70G,≤ 0.5
16,G39A C55U,0.873
17,G39A C55U C61A,≤ 0.5
18,G39A C55U G68C A69G,≤ 0.5
19,G39A C60G,0.666
20,G39A C60G A70G,≤ 0.5
21,G39A C61A,0.789
22,G39A C61A A69U,≤ 0.5
23,G39A C61U,0.866
